≈ marks a conversion by molar mass, not a printed value. Residues, ends and D or L forms follow the SMILES beside them. *: point of attachment. βNA = c1ccc2cc(N*)ccc2c1
Columns and labels:
[1] = test system: Salmonella enteritidis; assay: Antimicrobial activity against ramA::aph-deficient ciprofloxacin-resistant Salmonella enterica serovar enteritidis isolate 5408-cip harboring gyrA D87Y, gyrB E466D, parE V461G mutant gene by Etest; format: functional, Salmonella enterica subsp. enterica serovar Enteritidis
Method in brief: (§1)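 Deletions (acrB, marA, soxS or ramA) were moved from SL1344 mutants into the isolates by P22 phage transduction. Transductants were selected on LB agar with 50 µg/ml kanamycin, and insertion of the kanamycin resistance gene was confirmed by PCR. MICs were then determined by Etest.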

[2] = test system: Salmonella enteritidis; assay: Antimicrobial activity against Salmonella enterica serovar enteritidis isolate 104-cip harboring gyrA D87Y,S83F mutant gene by Etest; format: functional, Salmonella enterica subsp. enterica serovar Enteritidis
[3] = test system: Salmonella enteritidis; assay: Antimicrobial activity against marA::aph-deficient ciprofloxacin-resistant Salmonella enterica serovar enteritidis isolate 104-cip harboring gyrA D87Y,S83F mutant gene by Etest; format: functional, Salmonella enterica subsp. enterica serovar Enteritidis; method in brief: as §1
[4] = test system: Salmonella enteritidis; assay: Antimicrobial activity against Salmonella enterica serovar enteritidis isolate 104 harboring gyrA D87Y mutant gene by Etest; format: functional, Salmonella enterica subsp. enterica serovar Enteritidis
[5] = test system: Salmonella enteritidis; assay: Antimicrobial activity against Salmonella enterica serovar enteritidis isolate 5408 harboring gyrA D87Y mutant gene by Etest; format: functional, Salmonella enterica subsp. enterica serovar Enteritidis
[6] = test system: Salmonella enteritidis; assay: Antimicrobial activity against acrB::aph-deficient ciprofloxacin-resistant Salmonella enterica serovar enteritidis isolate 5408-cip harboring gyrA D87Y, gyrB E466D, parE V461G mutant gene by Etest; format: functional, Salmonella enterica subsp. enterica serovar Enteritidis; method in brief: as §1
[7] = test system: Salmonella enteritidis; assay: Antimicrobial activity against ciprofloxacin-resistant Salmonella enterica serovar enteritidis isolate 5408-cip harboring gyrA D87Y, gyrB E466D, parE V461G mutant gene by Etest; format: functional, Salmonella enterica subsp. enterica serovar Enteritidis
[8] = test system: Salmonella enteritidis; assay: Antimicrobial activity against soxS::aph-deficient ciprofloxacin-resistant Salmonella enterica serovar enteritidis isolate 104-cip harboring gyrA D87Y,S83F mutant gene by Etest; format: functional, Salmonella enterica subsp. enterica serovar Enteritidis; method in brief: as §1
[9] = test system: Salmonella enteritidis; assay: Antimicrobial activity against acrB::aph-deficient ciprofloxacin-resistant Salmonella enterica serovar enteritidis isolate 104-cip harboring gyrA D87Y,S83F mutant gene by Etest; format: functional, Salmonella enterica subsp. enterica serovar Enteritidis; method in brief: as §1
[10] = test system: Salmonella enterica subsp. enterica serovar Enteritidis; assay: Inhibition of AcrAB-TolC efflux pump in Salmonella enterica serovar enteritidis isolate 5408 assessed as fold increase in ciprofloxacin MIC relative to control
[11] = test system: Salmonella enterica subsp. enterica serovar Enteritidis; assay: Inhibition of AcrAB-TolC efflux pump in Salmonella enterica serovar enteritidis isolate CUH52 assessed as fold increase in nalidixic acid MIC relative to control
[12] = test system: Salmonella enterica subsp. enterica serovar Enteritidis; assay: Inhibition of AcrAB-TolC efflux pump in Salmonella enterica serovar enteritidis isolate CUH60 assessed as fold increase in ciprofloxacin MIC relative to control
[13] = test system: Salmonella enterica subsp. enterica serovar Enteritidis; assay: Inhibition of AcrAB-TolC efflux pump in Salmonella enterica serovar enteritidis isolate 5408 assessed as fold increase in ampicillin MIC relative to control
[14] = test system: Salmonella enterica subsp. enterica serovar Enteritidis; assay: Inhibition of AcrAB-TolC efflux pump in Salmonella enterica serovar enteritidis isolate 4931 assessed as fold increase in ciprofloxacin MIC relative to control
[15] = test system: Salmonella enterica subsp. enterica serovar Enteritidis; assay: Inhibition of AcrAB-TolC efflux pump in Salmonella enterica serovar enteritidis isolate 104 assessed as fold increase in trimethoprim-sulfamethoxazole MIC relative to control
[16] = test system: Salmonella enterica subsp. enterica serovar Enteritidis; assay: Inhibition of AcrAB-TolC efflux pump in Salmonella enterica serovar enteritidis isolate 51 assessed as fold increase in nalidixic acid MIC relative to control
[17] = test system: Salmonella enterica subsp. enterica serovar Enteritidis; assay: Inhibition of AcrAB-TolC efflux pump in Salmonella enterica serovar enteritidis isolate CUH52 assessed as fold increase in ciprofloxacin MIC relative to control
[18] = test system: Salmonella enterica subsp. enterica serovar Enteritidis; assay: Inhibition of AcrAB-TolC efflux pump in ciprofloxacin-resistant Salmonella enterica serovar enteritidis isolate CUH48 assessed as fold increase in ciprofloxacin MIC relative to control
[19] = test system: Salmonella enterica subsp. enterica serovar Enteritidis; assay: Inhibition of AcrAB-TolC efflux pump in Salmonella enterica serovar enteritidis isolate 5408-cip assessed as fold increase in tetracycline MIC relative to control
[20] = test system: Salmonella enterica subsp. enterica serovar Enteritidis; assay: Inhibition of AcrAB-TolC efflux pump in Salmonella enterica serovar enteritidis isolate 104 assessed as fold increase in tetracycline MIC relative to control
[21] = test system: Salmonella enterica subsp. enterica serovar Enteritidis; assay: Inhibition of AcrAB-TolC efflux pump in Salmonella enterica serovar enteritidis isolate 104 assessed as fold increase in chloramphenicol MIC relative to control
[22] = test system: Salmonella enterica subsp. enterica serovar Enteritidis; assay: Inhibition of AcrAB-TolC efflux pump in Salmonella enterica serovar enteritidis isolate 54 assessed as fold increase in ciprofloxacin MIC relative to control
[23] = test system: Salmonella enterica subsp. enterica serovar Enteritidis; assay: Inhibition of AcrAB-TolC efflux pump in Salmonella enterica serovar enteritidis isolate 51 assessed as fold increase in ciprofloxacin MIC relative to control
[24] = test system: Salmonella enterica subsp. enterica serovar Enteritidis; assay: Inhibition of AcrAB-TolC efflux pump in Salmonella enterica serovar enteritidis isolate 5408-cip assessed as fold increase in ampicillin MIC relative to control
[25] = test system: Salmonella enterica subsp. enterica serovar Enteritidis; assay: Inhibition of AcrAB-TolC efflux pump in Salmonella enterica serovar enteritidis isolate 5408-cip assessed as fold increase in nalidixic acid MIC relative to control
[26] = test system: Salmonella enterica subsp. enterica serovar Enteritidis; assay: Inhibition of AcrAB-TolC efflux pump in Salmonella enterica serovar enteritidis isolate 58 assessed as fold increase in ciprofloxacin MIC relative to controlphenylalanine-arginine-beta-naphthylamide
[27] = test system: Salmonella enterica subsp. enterica serovar Enteritidis; assay: Inhibition of AcrAB-TolC efflux pump in Salmonella enterica serovar enteritidis isolate 104-cip assessed as fold increase in tetracycline MIC relative to control
[28] = test system: Salmonella enterica subsp. enterica serovar Enteritidis; assay: Inhibition of AcrAB-TolC efflux pump in Salmonella enterica serovar enteritidis isolate 5408-cip assessed as fold increase in ciprofloxacin MIC relative to control
[29] = test system: Salmonella enterica subsp. enterica serovar Enteritidis; assay: Inhibition of AcrAB-TolC efflux pump in Salmonella enterica serovar enteritidis isolate 5408 assessed as fold increase in tetracycline MIC relative to control
[30] = test system: Salmonella enterica subsp. enterica serovar Enteritidis; assay: Inhibition of AcrAB-TolC efflux pump in Salmonella enterica serovar enteritidis isolate 54 assessed as fold increase in nalidixic acid MIC relative to control
[31] = test system: Salmonella enterica subsp. enterica serovar Enteritidis; assay: Inhibition of AcrAB-TolC efflux pump in Salmonella enterica serovar enteritidis isolate 5408 assessed as fold increase in chloramphenicol MIC relative to control
[32] = test system: Salmonella enterica subsp. enterica serovar Enteritidis; assay: Inhibition of AcrAB-TolC efflux pump in Salmonella enterica serovar enteritidis isolate 104 assessed as fold increase in ciprofloxacin MIC relative to control
[33] = test system: Salmonella enterica subsp. enterica serovar Enteritidis; assay: Inhibition of AcrAB-TolC efflux pump in Salmonella enterica serovar enteritidis isolate 104 assessed as fold increase in ampicillin MIC relative to control
[34] = test system: Salmonella enterica subsp. enterica serovar Enteritidis; assay: Inhibition of AcrAB-TolC efflux pump in ciprofloxacin-resistant Salmonella enterica serovar enteritidis isolate CUH48 assessed as fold increase in nalidixic acid MIC relative to control
[35] = test system: Salmonella enterica subsp. enterica serovar Enteritidis; assay: Inhibition of AcrAB-TolC efflux pump in Salmonella enterica serovar enteritidis isolate 5408-cip assessed as fold increase in trimethoprim-sulfamethoxazole MIC relative to control
[36] = test system: Salmonella enterica subsp. enterica serovar Enteritidis; assay: Inhibition of AcrAB-TolC efflux pump in Salmonella enterica serovar enteritidis isolate 104 assessed as fold increase in nalidixic acid MIC relative to control
[37] = test system: Salmonella enterica subsp. enterica serovar Enteritidis; assay: Inhibition of AcrAB-TolC efflux pump in Salmonella enterica serovar enteritidis isolate NCTC 13349 assessed as fold increase in nalidixic acid MIC relative to control
[38] = test system: Salmonella enterica subsp. enterica serovar Enteritidis; assay: Inhibition of AcrAB-TolC efflux pump in Salmonella enterica serovar enteritidis isolate 104-cip assessed as fold increase in chloramphenicol MIC relative to control
[39] = test system: Salmonella enterica subsp. enterica serovar Enteritidis; assay: Inhibition of AcrAB-TolC efflux pump in Salmonella enterica serovar enteritidis isolate 5408 assessed as fold increase in trimethoprim-sulfamethoxazole MIC relative to control
[40] = test system: Salmonella enterica subsp. enterica serovar Enteritidis; assay: Inhibition of AcrAB-TolC efflux pump in Salmonella enterica serovar enteritidis isolate 104-cip assessed as fold increase in nalidixic acid MIC relative to control
[41] = test system: Salmonella enterica subsp. enterica serovar Enteritidis; assay: Inhibition of AcrAB-TolC efflux pump in Salmonella enterica serovar enteritidis isolate 5408 assessed as fold increase in nalidixic acid MIC relative to control
[42] = test system: Salmonella enterica subsp. enterica serovar Enteritidis; assay: Inhibition of AcrAB-TolC efflux pump in Salmonella enterica serovar enteritidis isolate 104-cip assessed as fold increase in ciprofloxacin MIC relative to control
[43] = test system: Salmonella enterica subsp. enterica serovar Enteritidis; assay: Inhibition of AcrAB-TolC efflux pump in Salmonella enterica serovar enteritidis isolate 4931 assessed as fold increase in nalidixic acid MIC relative to control
[44] = test system: Salmonella enterica subsp. enterica serovar Enteritidis; assay: Inhibition of AcrAB-TolC efflux pump in Salmonella enterica serovar enteritidis isolate 58 assessed as fold increase in nalidixic acid MIC relative to controlphenylalanine-arginine-beta-naphthylamide
[45] = test system: Salmonella enterica subsp. enterica serovar Enteritidis; assay: Inhibition of AcrAB-TolC efflux pump in Salmonella enterica serovar enteritidis isolate 104-cip assessed as fold increase in trimethoprim-sulfamethoxazole MIC relative to control
[46] = test system: Salmonella enterica subsp. enterica serovar Enteritidis; assay: Inhibition of AcrAB-TolC efflux pump in Salmonella enterica serovar enteritidis isolate 5408-cip assessed as fold increase in chloramphenicol MIC relative to control
[47] = test system: Salmonella enterica subsp. enterica serovar Enteritidis; assay: Inhibition of AcrAB-TolC efflux pump in Salmonella enterica serovar enteritidis isolate 104-cip assessed as fold increase in ampicillin MIC relative to control
[48] = test system: Salmonella enterica subsp. enterica serovar Enteritidis; assay: Inhibition of AcrAB-TolC efflux pump in Salmonella enterica serovar enteritidis isolate NCTC 13349 assessed as fold increase in ciprofloxacin MIC relative to control
[49] = test system: Salmonella enterica subsp. enterica serovar Enteritidis; assay: Inhibition of AcrAB-TolC efflux pump in Salmonella enterica serovar enteritidis isolate CUH60 assessed as fold increase in nalidixic acid MIC relative to control

With `CC1(C)S[C@@H]2[C@H](NC(=O)[C@H](N)c3ccccc3)C(=O)N2[C@H]1C(=O)O` [AMPICILLIN] the MIC [1] was 1 µg/mL (≈ 2.86 µM), the MIC [2] was 16 µg/mL (≈ 45.8 µM) and the MIC [3] was 1.5 µg/mL (≈ 4.29 µM). It also gave an MIC [4] of 1 µg/mL (≈ 2.86 µM), an MIC [5] of 1 µg/mL (≈ 2.86 µM) and an MIC [6] of 0.094 µg/mL (≈ 0.269 µM). The MIC [7] was 4 µg/mL (≈ 11.4 µM), the MIC [8] was 0.5 µg/mL (≈ 1.43 µM) and the MIC [9] was 0.125 µg/mL (≈ 0.358 µM).
For `N=C(N)NCCC[C@H](NC(=O)[C@@H](N)Cc1ccccc1)C(=O)Nc1ccc2ccccc2c1` (H-Phe-Arg-βNA), the Activity [10] was 0.094 µg/mL, the Activity [11] was 0.75 µg/mL and the Activity [12] was 0.094 µg/mL. It also gave an Activity [13] of 1 µg/mL, an Activity [14] of 0.064 µg/mL and an Activity [15] of 0.023 µg/mL. The Activity [16] was 32 µg/mL, the Activity [17] was 0.008 µg/mL and the MIC [18] was 0.012 µg/mL. It also gave an Activity [19] of 0.094 µg/mL, an Activity [20] of 0.19 µg/mL and an Activity [21] of 0.75 µg/mL. For the same compound, the Activity [22] was 0.064 µg/mL, the Activity [23] was 0.094 µg/mL and the Activity [24] was 2 µg/mL. It also gave an Activity [25] of 16 µg/mL, an Activity [26] of 0.064 µg/mL and an Activity [27] of 3 µg/mL. It also gave an Activity [28] of 2 µg/mL, an Activity [29] of 0.19 µg/mL and an Activity [30] of 16 µg/mL. For the same compound, the Activity [31] was 0.5 µg/mL, the Activity [32] was 0.094 µg/mL and the Activity [33] was 0.75 µg/mL. For the same compound, the MIC [34] was 0.5 µg/mL (≈ 1.12 µM), the Activity [35] was 0.032 µg/mL and the Activity [36] was 24 µg/mL. For the same compound, the Activity [37] was 0.38 µg/mL, the Activity [38] was 1 µg/mL and the Activity [39] was 0.023 µg/mL. The Activity [40] was 256 µg/mL, the Activity [41] was 24 µg/mL and the Activity [42] was 2 µg/mL. For the same compound, the Activity [43] was 16 µg/mL, the Activity [44] was 24 µg/mL and the Activity [45] was 0.023 µg/mL. It also gave an Activity [46] of 0.38 µg/mL, an Activity [47] of 1 µg/mL and an Activity [48] of 0.008 µg/mL. For the same compound, the Activity [49] was 32 µg/mL.

Source: ChEMBL document CHEMBL1629649, “Multiple regulatory pathways associated with high-level ciprofloxacin and multidrug resistance in Salmonella enterica serovar enteritidis: involvement of RamA and other global regulators” (2009)
